Source: PubChem BioAssay
An excerpt weighted towards active compounds, which were near 3.5% of everything screened.
MrgX1 antagonist – human MrgX1 receptor antagonism, primary screen. Q96LB2. MRGX1-HEK293 calcium flux, Fluo-4, BAM8-22 antagonism; stronger effect = lower value. B-score at 10 µM. 310,000 tested, 1.3% active;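 active = calcium-response B-score plate-corrected more than 3 library SD below zero, starting fluorescence within 5 deviations, no agonist response on first addition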;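 note: peak minus trough fluorescence over baseline after final BAM8-22 challenge near maximal dose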
Target sequence (Q96LB2 whole entry, looked up): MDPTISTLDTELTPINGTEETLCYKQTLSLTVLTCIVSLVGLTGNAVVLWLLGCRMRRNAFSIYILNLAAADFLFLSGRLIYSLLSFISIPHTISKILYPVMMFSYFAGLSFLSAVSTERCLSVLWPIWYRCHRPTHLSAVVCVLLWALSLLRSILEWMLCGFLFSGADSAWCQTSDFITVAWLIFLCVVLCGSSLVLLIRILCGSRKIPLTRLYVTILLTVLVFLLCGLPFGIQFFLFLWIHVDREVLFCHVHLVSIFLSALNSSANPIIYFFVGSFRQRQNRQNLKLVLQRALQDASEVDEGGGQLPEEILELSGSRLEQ
MrgX1 PAM – allosterically activates human MrgX1 receptor signaling; Q96LB2; MrgX1-HEK293, Fluo-4 calcium flux, FDSS; stronger effect = higher value; B-score at 10 µM; 310,000 tested, 0.63% active;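 active = plate-corrected calcium response at least 3 library SD above typical, normal starting fluorescence, not activating the receptor alone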;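 note: compound read alongside a low EC10 to EC30 dose of BAM8-22 agonist; peak minus trough fluorescence over baseline measured at the second addition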
RGS4 inh – inhibitors of human RGS4 | 310,000 tested, 0.45% active | B-score at 10 µM | HEK293 M3R/RGS4 inducible, Fluo-4 calcium flux; stronger effect = higher value; triggered by carbachol at its EC20 | P49798;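 active = B-score, a plate-corrected calcium signal, over three deviations above library mean, with baseline fluorescence within five deviations of library mean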;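 note: RGS4 expression induced by doxycycline in cells with stable M3 receptor; B-score is computed from the integrated fluorescence ratio over baseline after carbachol; higher B-score means a larger calcium signal and so more RGS4 inhibition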
Target sequence (P49798 whole entry, looked up): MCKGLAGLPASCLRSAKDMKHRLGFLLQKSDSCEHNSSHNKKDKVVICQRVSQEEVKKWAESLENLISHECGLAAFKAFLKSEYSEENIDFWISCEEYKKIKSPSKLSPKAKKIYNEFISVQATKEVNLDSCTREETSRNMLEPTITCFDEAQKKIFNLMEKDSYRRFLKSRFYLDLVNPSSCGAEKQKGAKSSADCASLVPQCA
MrgX1 agonist – agonists of human MrgX1 receptor. Q96LB2. MrgX1-HEK293 cells, Fluo-4 calcium fluorescence, agonist mode; stronger effect = higher value. B-score at 10 µM. 310,000 tested, 0.44% active. AID 588627;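 active = calcium response B-score plate-corrected fluorescence ratio at least 3 library SD, with starting fluorescence B-score inside 5 SD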
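Test system: Stable human MrgX1 HEK293 cell line | Schedule: Overnight plating before 1 h dye loading | Read-out basis: Baseline-normalised fluorescence change ratio, B-scored | Detection: Kinetic calcium dye fluorescence, Fluo-4 NW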
RGS4 pot – RGS4 potentiation or activation; 310,000 tested, 0.92% active; B-score at 10 µM; HEK293 M3R/inducible RGS4, carbachol calcium flux Fluo4; stronger effect = lower value;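 active = B-score of the integrated calcium signal more than 4 SD below the library mean, with starting fluorescence not abnormally high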;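 note: negative B-score means reduced calcium response which marks RGS4 activation or potentiation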
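System – HEK293 FlpIn-TREx cells, stable M3R, doxycycline-inducible RGS4 · Reagent – ECmax carbachol challenge · Times – compound preincubation 20 min at room temperature before agonist · Technique – Fluo4 fluorescence kinetic imaging of calcium · Measure – B score of integrated Fluo4 ratio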
Numbers without * were called inactive; i = inactive; . = no result shown.

SMILES | MrgX1 antagonist | MrgX1 PAM | RGS4 inh | MrgX1 agonist | RGS4 pot
Cc1ccc(OCc2n[nH]c(=S)n2-c2ccc(Cl)cc2)cc1 | i | i | i | i | i
CCOc1ccccc1N1CCN(C(=O)c2ccc(NS(=O)(=O)c3ccc4[nH]c(=O)[nH]c4c3)cc2)CC1 | i | i | i | i | i
CCOC(=O)NC(=O)/C(C#N)=C/c1ccc(N(C)C)cc1 | i | i | i | 54* | i
Cc1cc(C)c2sc(N(CCCN(C)C)C(=O)c3ccc(S(=O)(=O)N4CCc5ccccc5C4)cc3)nc2c1 | -7.5* | i | i | i | i
CCOC(=O)NC(=O)COC(=O)CNC(=O)c1ccc(OCC)c(OCC)c1 | i | 8.9* | i | i | i
O=C(OCn1ncc(Br)c(Br)c1=O)c1c(F)cccc1F | i | i | 5.4* | i | i
CC1(C)CC(=O)C=C(NCc2ccccc2)C1 | i | i | i | i | i
Cc1ccc(S(=O)(=O)N2[C@@H](c3ccc(F)cc3)C(C(=O)O)=CC[C@H]2c2cccc(C)c2)cc1 | i | i | . | i | .
COc1ccc(CCNc2oc(COc3ccc(Br)cc3)nc2C#N)cc1OC | i | i | i | i | -7.5*
COc1ccc(S(=O)(=O)N2CCCC2CNC(=O)C(=O)Nc2ccc(F)cc2)cc1 (stereo unspecified) | i | i | i | i | i
Cc1ccc(CNC(=O)C(NS(=O)(=O)c2cccs2)C(C)C)cc1 (stereo unspecified) | i | i | i | i | i
CC(=O)Nc1ccc(S(=O)(=O)NCc2ccc(C(=O)NCc3ccc(Cl)cc3)cc2)cc1 | i | i | i | i | i
O=C(CCC(=O)OCC(=O)c1cccc([N+](=O)[O-])c1)Nc1ccccc1Cl | -7* | i | i | i | i
COc1ccc(-c2csc(NC(=O)c3ccc(S(=O)(=O)N4CCc5ccccc5C4)cc3)n2)c(OC)c1 | i | i | i | i | i
COc1cc(/C=C2\CCC/C(=C\c3ccc(O)c(OC)c3)C2=O)ccc1O | -5.7* | i | i | i | -9.9*
CC1CC(=O)N(CC(=O)Nc2ccc(Br)cc2)c2ccccc2S1(=O)=O (stereo unspecified) | i | i | i | i | i
COC(=O)CN1C(=S)N(c2ccc(OC)cc2)C(=O)/C1=C/c1ccc(N2CCOCC2)cc1 | -6.1* | i | i | i | i
CCOC(=O)Nc1ccc2c(c1)N(C(=O)N(C)C)c1ccccc1CC2 | i | i | i | i | i
COc1cc(N2N=C(c3ccccc3)CC2c2ccccc2)c(C=O)cc1C=O (stereo unspecified) | i | i | i | i | i
COc1cc(/C=N/NC(=O)c2ccc(N)cc2)ccc1OC(=O)c1cccc(C)c1 | -5.6* | i | i | i | -8.5*
COc1ccc(OC)c(NC(=O)c2c(NC(=O)CCC(=O)O)sc3c2CCCCC3)c1 | i | 7* | i | i | i
C=CCn1c(SCc2c(F)cccc2Cl)nnc1-c1ccco1 | i | i | i | i | i
CC1CCN(C(=O)Cn2nnc(-c3ccccc3)n2)CC1 | i | i | i | i | i
COc1ccccc1N(CC(=O)NC1CC2CCC1C2)S(=O)(=O)c1ccc(C)cc1 (stereo unspecified) | i | i | i | i | i
O=C(NCC1(N2CCCCC2)CCCCC1)C1CC(=O)N(c2ccc3c(c2)OCCO3)C1 (stereo unspecified) | i | i | i | i | i
SMILES | MrgX1 antagonist | MrgX1 PAM | RGS4 inh | MrgX1 agonist | RGS4 pot
c1ccc(C(c2ccccc2)N2CCN(c3nc4ccccc4n4cnnc34)CC2)cc1 | i | i | i | i | -7.2*
CC(=O)N(c1nc(/C=C\C(=O)O)cs1)c1ccccc1F | i | i | i | 32* | i
CC1(C)O[C@@H]1COc1c2ccoc2cc2oc(=O)ccc12 | i | i | i | i | i
O=C(Nc1ccnn1C1CCN(C2CCCC2)CC1)c1ccccc1 | i | i | i | i | i
O=C(Nc1ccc(Br)c2ccccc12)c1ccc2ccccc2c1O | i | i | i | i | -7.5*
O=C(COC(=O)/C=C/c1ccccc1[N+](=O)[O-])NCC(F)(F)F | -4.9* | i | i | i | i
CC(=O)N1CC(C)Sc2ccc(S(=O)(=O)NCCc3ccc(C)cc3)cc21 (stereo unspecified) | i | i | i | i | i
CCOc1ccc(NS(=O)(=O)c2ccc(C(=O)NCC3(N4CCCCC4)CCCCC3)cc2)cc1 | -5.6* | i | i | i | i
O=C(N/N=C/c1cc(Cl)cc([N+](=O)[O-])c1O)c1cc(-c2ccccn2)nc2ccccc12 | -5.5* | i | i | i | i
Cc1ccc(N=C2NC(=O)/C(=C/c3cn(C)c4ccccc34)S2)cc1C | -4.8* | i | . | i | .
Nc1sc(-c2ccccc2)n[n+]1Cc1cccc2cccnc12 | -4.7* | i | i | i | -7.1*
CN1CCCc2cc3c(C(F)(F)F)cc(=O)oc3nc21 | i | i | i | i | -8*
Cc1cc(C)c2nc(C)cc(N/N=C/c3ccc(O)cc3)c2c1 | i | i | i | i | -7.4*
Cn1cccc1-c1cc(C(=O)N/N=C/C=C/c2ccccc2)[nH]n1 | -5.8* | i | i | i | i
Oc1c(Br)cc(Br)cc1C=NCc1ccccc1 | i | i | i | i | i
CN(CCC#N)C(=O)COC(=O)/C=C/c1ccc2c(c1)OCO2 | -6* | i | i | i | i
CCCc1ccc(OCc2ccc(C(=O)NN)o2)c(OC)c1 | -5.3* | i | i | i | i
N#CC1=C(N)Oc2cc(N)ccc2C1c1ccc(Cl)cc1 (stereo unspecified) | i | i | i | i | i
COC(=O)c1c(NC(=O)Cn2cnc([N+](=O)[O-])n2)sc2c1CCC(C)C2 (stereo unspecified) | i | i | i | i | -7.6*
CCNCCC(=O)N1c2ccccc2Sc2ccc(C(F)(F)F)cc21 | i | i | i | 31* | -7.9*
COc1ccc(-c2nn(-c3ccccc3)cc2/C=N/O)cc1 | i | i | i | i | i
O=C(CCCn1cnc([N+](=O)[O-])n1)Nc1ccc(Cl)cc1Cl | -9.1* | i | i | i | i
CS(=O)(=O)Nc1cccc(C2=NN(C(=O)c3cccc([N+](=O)[O-])c3)C(c3cccs3)C2)c1 (stereo unspecified) | i | i | i | i | i
CS(=O)(=O)Nc1cccc(C2=NN(S(C)(=O)=O)C(c3ccc4c(c3)OCO4)C2)c1 (stereo unspecified) | -7.6* | i | i | i | i
COc1cccc(-c2cc(C(=O)N3CCN(c4ncccn4)CC3)c3ccccc3n2)c1 | i | i | i | i | -7*
COc1ccc(N2CCN(Cc3cc4c(cc3Br)OCCO4)CC2)cc1 | i | i | i | i | -7*
